Compound activity deposited in PubChem by Johns Hopkins Ion Channel Center.
Most compounds without a hit are left out; they make up all but 2.3% or so of the library.
TRPC6 activator – activators of mouse TRPC6 channel; Q61143; HEK293-TRPC6 membrane potential dye fluorescence; active compounds read high; B-score at 10 µM; 310,000 tested, 0.13% active; AID 2550;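 active = B-score of the integrated fluorescence ratio above library mean plus 3 SD, and starting fluorescence ratio within library mean plus 5 SD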;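 also: higher score means more depolarization so channel activation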
TRPC4 act – opens the mouse TRPC4 cation channel | Q9QUQ5 | AID 2237 | 310,000 tested, 0.49% active | B-score at 10 µM | HEK293 TRPC4beta/mu-opioid, Fluo4 calcium fluorescence; active compounds read high;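 active = B-score above 5 SD of library B-scores, and initial fluorescence ratio not above library mean plus 5 SD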;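 also: positive B-score marks a calcium rise read as TRPC4 activation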
Target sequence (Q9QUQ5 whole entry, looked up): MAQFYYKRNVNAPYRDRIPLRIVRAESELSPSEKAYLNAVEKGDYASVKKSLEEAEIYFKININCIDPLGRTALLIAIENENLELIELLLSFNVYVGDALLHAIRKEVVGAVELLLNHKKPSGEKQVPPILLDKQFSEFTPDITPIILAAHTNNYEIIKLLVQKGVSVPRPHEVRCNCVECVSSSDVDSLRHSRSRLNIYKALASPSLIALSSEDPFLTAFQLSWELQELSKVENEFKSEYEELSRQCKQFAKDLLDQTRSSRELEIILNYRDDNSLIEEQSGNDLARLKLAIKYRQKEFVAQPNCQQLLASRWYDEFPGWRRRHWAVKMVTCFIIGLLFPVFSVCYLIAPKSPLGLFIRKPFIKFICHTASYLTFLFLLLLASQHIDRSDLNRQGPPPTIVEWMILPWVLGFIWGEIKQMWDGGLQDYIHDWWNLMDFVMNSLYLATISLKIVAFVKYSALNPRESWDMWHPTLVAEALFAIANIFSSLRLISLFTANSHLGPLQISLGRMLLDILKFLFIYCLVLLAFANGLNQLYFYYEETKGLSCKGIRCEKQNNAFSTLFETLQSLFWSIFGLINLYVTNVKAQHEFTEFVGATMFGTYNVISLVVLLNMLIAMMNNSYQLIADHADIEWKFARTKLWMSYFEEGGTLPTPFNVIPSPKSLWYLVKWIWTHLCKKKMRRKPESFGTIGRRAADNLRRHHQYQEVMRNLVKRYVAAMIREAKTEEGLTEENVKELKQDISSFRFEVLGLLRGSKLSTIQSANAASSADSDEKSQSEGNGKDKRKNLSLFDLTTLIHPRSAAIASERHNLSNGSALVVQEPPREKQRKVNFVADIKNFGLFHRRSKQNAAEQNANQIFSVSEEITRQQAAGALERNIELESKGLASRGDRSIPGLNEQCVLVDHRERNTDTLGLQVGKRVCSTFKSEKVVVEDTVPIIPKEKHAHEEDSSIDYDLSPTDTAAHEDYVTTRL
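Material: HEK293 stable line with TRPC4beta plus mu-opioid receptor; technique: Fluo4 calcium-sensitive dye fluorescence, kinetic, 1 Hz baseline; timing: Fluo4 dye loading 45 min at room temperature, 110 s recording; controls: assay buffer as low control, maximal DAMGO as high control; read-out: integrated baseline-normalised fluorescence ratio, converted to per-well B score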
TRPC6 inh – inhibitors of mouse TRPC6 channel | Q61143 | HEK293-TRPC6, membrane potential dye, ACh-evoked depolarization; active compounds read low | B-score at 10 µM | 310,000 tested, 1.1% active;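 active = B-score under library mean minus 3 SD, initial fluorescence not abnormally high, positive integrated signal ratio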;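 also: B-score derived from integrated fluorescence ratio over the kinetic read; more negative B-score means stronger inhibition of depolarization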
TRPC4 block – blocks the mouse TRPC4 cation channel. Q9QUQ5. 300,000 tested, 0.39% active. B-score at 10 µM. HEK293 TRPC4beta/mu-opioid, DAMGO-evoked Fluo4 calcium flux; active compounds read low;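 active = B-score over 3 SD under the library average, no early fluorescence shift, positive overall ratio signal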
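Material: HEK293 cells with stable TRPC4beta plus mu-opioid receptor expression; probe or stimulus: DAMGO in two steps, submaximal then maximal; technique: Fluo4 calcium fluorescence by kinetic imaging, 5 s 1 Hz baseline; measure: integrated fluorescence ratio relative to baseline, converted to per-well B score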
TRPC4 potent – allosteric potentiators of mouse TRPC4 channel. Q9QUQ5. HEK293 TRPC4beta/mu-opioid, DAMGO EC20, Fluo-4 Ca2+ flux; active compounds read high. B-score at 10 µM. 310,000 tested, 0.42% active. AID 2227;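 active = B-score of calcium response area above 5 SD of library B-scores, with initial fluorescence ratio within 5 SD of library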
Hits are given with their value; – = inactive.

SMILES	TRPC6 activator	TRPC4 act	TRPC6 inh	TRPC4 block	TRPC4 potent
CCOC(=O)c1ccc(-c2ccc3c(=O)c4ccccc4n(C)c3c2)cc1F	–	–	–	–	–
COC(=O)c1ccc2nc(C)cc(Nc3ccc(N(C)C)cc3)c2c1	–	–	–	–	–
COc1ccccc1-n1cc(CN2CCCC(CO)(Cc3cccc(Cl)c3)C2)cn1 (stereo unspecified)	–	–	–	-5	–
Cc1ccc(C(=O)Nc2cccc(N3C(=O)C4CCC(C)CC4C3=O)c2)cc1 (stereo unspecified)	–	–	–	–	–
CC(=O)Nc1ccc(CN2CCC(CO)(CCOc3ccccc3)CC2)cc1	–	–	–	–	–
COc1ccc(Nc2cc(C)nc3ccc(OC)cc23)cc1	–	–	–	-6	–
CCN(CC)CCn1c(=N)n(CC(O)COc2ccccc2)c2ccccc21 (stereo unspecified)	–	–	–	-6	–
CS(=O)(=O)N1CCN(c2ccccc2NC(=O)c2ccc(Cl)cc2)CC1	–	–	–	–	–
COCCn1c(SCC(=O)N2CCc3ccccc3C2)nc2ccccc2c1=O	–	–	–	-5	–
COCc1ccc(CN2CCCC(CO)(Cc3cccc(Cl)c3)C2)o1 (stereo unspecified)	–	–	–	–	–
Cc1ccc(Cl)cc1NC(=O)CNCC(c1ccccc1)N(C)C (stereo unspecified)	–	118	–	–	–
C=CCn1c(=O)c2c(nc3n2CC(C)CN3Cc2ccccc2)n(C)c1=O (stereo unspecified)	–	–	–	–	–
Cc1ccc(NC(=O)c2cc(S(=O)(=O)N3CCCCC3)c[nH]2)cc1C	–	–	–	–	–
COC(=O)c1ccc(N2CCN(C)CC2)c(NC(=O)c2cccs2)c1	–	142	–	–	–
CCCCN(CC)CCCNC(=O)c1cc2c(-c3ccc(OC)c(OC)c3)nn(C)c2s1	–	82	–	–	–
CC(OC(=O)c1ccccc1CCc1ccccc1)C(N)=O (stereo unspecified)	–	–	–	–	–
Cc1c(CCOC(=O)C2C3CC4CC(C3)CC2C4)sc[n+]1CC(=O)c1ccc(Br)cc1 (stereo unspecified)	–	–	–	–	–
COc1ccc(CCN(C)CCC(=O)Nc2c(C)cc(C)cc2C)cc1OC	–	111	–	–	–
Cc1ccc(S(=O)(=O)N(C)c2ccc(OC(=O)CN3C(=O)NC4(CCCC4)C3=O)cc2)cc1C	–	–	–	–	–
COC(=O)c1ccc(Nc2cc(C)nc3ccccc23)cc1	–	–	–	-6	–
COc1cccc(OC)c1C(=O)NCCc1ccccc1	–	–	–	–	–
CC(C)C(=O)Nc1ccc2c(c1)nc(CCN1CCN(c3ccccn3)CC1)n2C	–	–	–	–	–
CCOC(=O)C1(CCOc2ccccc2)CCN(Cc2cccc(OC)c2OC)CC1	–	74	–	–	–
CN(CC1CCCN(CCc2cccc(C(F)(F)F)c2)C1)C(=O)c1cc2ccccc2o1 (stereo unspecified)	–	–	–	-8	–
CC(=O)O[C@@H]1[C@@H](OC(C)=O)[C@H](n2ccc3cc([N+](=O)[O-])ccc32)OC[C@@H]1OC(C)=O	–	–	–	–	–
SMILES	TRPC6 activator	TRPC4 act	TRPC6 inh	TRPC4 block	TRPC4 potent
CCCn1c(NCc2ccc(C)o2)nc2ccccc21	–	–	–	-6	–
O=C(COc1ccc(Cl)cc1Cl)NCCCn1ccnc1	–	–	–	–	–
CCOC(=O)N1CCN(Cc2nc(-c3ccc(OC)cc3)no2)CC1	–	–	–	–	–
CC(NC(=O)COc1cccnc1[N+](=O)[O-])c1ccc(Cl)cc1 (stereo unspecified)	–	–	–	–	–
CC1(C)CC(=O)C(C(C2=C(O)CC(C)(C)CC2=O)c2ccc(Cl)c([N+](=O)[O-])c2)C(=O)C1 (stereo unspecified)	–	46	–	–	–
N#CCCn1cc(C(=O)Nc2ccc(C(=O)O)cc2)c(-c2cccc(Br)c2)n1	–	70	–	–	–
CCOc1ccccc1NC(=O)N1CCc2ccccc2C1	–	–	–	–	–
Cc1sc2ncn(CC(=O)N3CCN(c4ccc(F)cc4)CC3)c(=O)c2c1S(=O)(=O)N1CCOCC1	–	–	–	–	–
Cc1sc2ncnc(SCC(=O)N(C)C3CCS(=O)(=O)C3)c2c1C (stereo unspecified)	–	–	–	–	34
Cc1cc(OCCNCCO)cc(C)c1Cl	–	94	–	–	26
CCOC(=O)N1CCC(NC(=O)CS(=O)Cc2nc(-c3ccccc3C)oc2C)CC1 (stereo unspecified)	–	–	–	–	13
Cc1ccccc1OCC(=O)Nc1cc(S(=O)(=O)N2CCCCC2)ccc1N1CCN(C)CC1	–	84	–	–	–
CCN1CCN(c2ccc(S(=O)(=O)N3CCCCC3)cc2NC(=O)c2cccc(C)c2)CC1	–	–	–	–	–
O=C(C1COc2ccccc2O1)N1CCN(c2ccccc2Cl)CC1 (stereo unspecified)	–	–	–	–	–
N#Cc1c(-c2cccs2)nc(SCc2ccc(Cl)cc2)[nH]c1=O	–	–	–	-7	15
Cc1cc(C)c2cc3c(N)c(C(=O)N4CCOCC4)sc3nc2c1	–	–	–	–	–
CCN1CCN(c2ccc(S(=O)(=O)N3CCCCC3)cc2NC(=O)COc2ccc(Cl)cc2)CC1	–	–	–	–	–
NC(=O)C(c1ccc(Cl)cc1Cl)c1ncc(C(F)(F)F)cc1Cl (stereo unspecified)	–	–	–	–	14
O=C(COc1ccccc1)N1CCN(C(=O)c2ccccc2F)CC1	–	–	–	–	–
CCN1CCN(c2ccc(S(=O)(=O)N3CCOCC3)cc2NC(=O)/C=C/c2ccc(OC)cc2OC)CC1	–	101	–	–	–
COCCNC(=O)c1c(CS(=O)(=O)c2ccccc2)noc1C(=O)NCc1ccccc1	–	–	–	–	–
N#Cc1cccc2c1-c1ccccc1/C2=N/NC(N)=O	–	–	–	-6	–
CN1CCN(c2ccc(S(=O)(=O)N3CCCCC3)cc2NC(=O)c2ccc(C#N)cc2)CC1	–	–	–	–	11
CSCCC(NC(=O)c1cccc(C)c1)C(=O)OCC(=O)Nc1c(C)nn(-c2ccccc2)c1C (stereo unspecified)	–	–	–	–	–
CCc1cc(=O)oc2cc(C)cc(OCC(=O)N3CCC(C(=O)NC(C)C)(c4ccccc4)CC3)c12	–	–	–	–	–
O=[N+]([O-])c1cccc(-c2nnc(-c3ccccc3)o2)c1	–	–	–	–	–
COCCNc1ccc(-c2nn(C)c(=O)c3ccccc23)cc1[N+](=O)[O-]	–	–	–	–	–
CC(=O)NCCn1c(SCc2ccccc2F)nc2ccccc2c1=O	–	–	–	–	–
COc1ccccc1Cn1c(CCCO)nc2ccccc21	–	–	–	–	–
